pIC50: −log10 of the molar value.
Assays:
[1] = Basolateral Caco-2 cell membrane permeability; format: ADME, cell-based; details: human
[2] = target: cAMP and cAMP-inhibited cGMP 3',5'-cyclic phosphodiesterase 10A (Homo sapiens, UniProt Q9Y233); experiment: Inhibitory activity against PDE10 by scintillation proximity assay
Summary of the method: (§1)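 Phosphodiesterase inhibition run as a scintillation proximity assay, with enzyme at a concentration in the linear range. Final substrate was 1 µM, below one-third of the enzyme K_M, so that IC50 approximates Ki. Values are means of n experiments with standard deviation.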

[3] = target: 3',5'-cyclic-AMP phosphodiesterase 4A (Homo sapiens, UniProt P27815); experiment: Inhibitory activity against PDE4A by scintillation proximity assay; summary of the method: as §1
Chain of 3',5'-cyclic-AMP phosphodiesterase 4A (P27815 whole entry): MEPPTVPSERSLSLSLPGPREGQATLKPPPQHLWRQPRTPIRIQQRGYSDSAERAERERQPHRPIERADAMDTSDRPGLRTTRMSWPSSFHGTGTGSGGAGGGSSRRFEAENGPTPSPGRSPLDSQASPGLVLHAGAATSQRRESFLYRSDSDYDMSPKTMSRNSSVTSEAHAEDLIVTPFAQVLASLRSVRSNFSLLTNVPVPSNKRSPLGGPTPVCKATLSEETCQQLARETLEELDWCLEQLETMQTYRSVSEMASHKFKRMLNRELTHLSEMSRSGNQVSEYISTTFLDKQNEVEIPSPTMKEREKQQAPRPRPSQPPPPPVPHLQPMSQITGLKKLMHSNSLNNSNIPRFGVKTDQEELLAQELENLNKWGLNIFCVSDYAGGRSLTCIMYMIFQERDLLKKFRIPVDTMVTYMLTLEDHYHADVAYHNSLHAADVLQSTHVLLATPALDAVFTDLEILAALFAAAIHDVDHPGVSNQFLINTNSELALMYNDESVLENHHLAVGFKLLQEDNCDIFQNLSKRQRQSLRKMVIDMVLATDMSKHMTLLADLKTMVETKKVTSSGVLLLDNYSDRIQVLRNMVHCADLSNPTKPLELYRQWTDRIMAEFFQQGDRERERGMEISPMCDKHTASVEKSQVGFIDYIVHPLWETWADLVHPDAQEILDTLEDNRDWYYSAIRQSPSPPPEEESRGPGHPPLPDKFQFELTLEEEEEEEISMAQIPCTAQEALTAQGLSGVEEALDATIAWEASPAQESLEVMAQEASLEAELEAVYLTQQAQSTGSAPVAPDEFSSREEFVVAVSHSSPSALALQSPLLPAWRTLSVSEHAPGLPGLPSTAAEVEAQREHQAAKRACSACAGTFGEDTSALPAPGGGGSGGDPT

[4] = Turbidimetric solubility at pH 7; format: ADME, organism-based, Homo sapiens
[5] = target: cGMP-dependent 3',5'-cyclic phosphodiesterase (Homo sapiens, UniProt O00408); experiment: Inhibitory activity against PDE2 by scintillation proximity assay; summary of the method: as §1
Chain of cGMP-dependent 3',5'-cyclic phosphodiesterase (O00408 whole entry): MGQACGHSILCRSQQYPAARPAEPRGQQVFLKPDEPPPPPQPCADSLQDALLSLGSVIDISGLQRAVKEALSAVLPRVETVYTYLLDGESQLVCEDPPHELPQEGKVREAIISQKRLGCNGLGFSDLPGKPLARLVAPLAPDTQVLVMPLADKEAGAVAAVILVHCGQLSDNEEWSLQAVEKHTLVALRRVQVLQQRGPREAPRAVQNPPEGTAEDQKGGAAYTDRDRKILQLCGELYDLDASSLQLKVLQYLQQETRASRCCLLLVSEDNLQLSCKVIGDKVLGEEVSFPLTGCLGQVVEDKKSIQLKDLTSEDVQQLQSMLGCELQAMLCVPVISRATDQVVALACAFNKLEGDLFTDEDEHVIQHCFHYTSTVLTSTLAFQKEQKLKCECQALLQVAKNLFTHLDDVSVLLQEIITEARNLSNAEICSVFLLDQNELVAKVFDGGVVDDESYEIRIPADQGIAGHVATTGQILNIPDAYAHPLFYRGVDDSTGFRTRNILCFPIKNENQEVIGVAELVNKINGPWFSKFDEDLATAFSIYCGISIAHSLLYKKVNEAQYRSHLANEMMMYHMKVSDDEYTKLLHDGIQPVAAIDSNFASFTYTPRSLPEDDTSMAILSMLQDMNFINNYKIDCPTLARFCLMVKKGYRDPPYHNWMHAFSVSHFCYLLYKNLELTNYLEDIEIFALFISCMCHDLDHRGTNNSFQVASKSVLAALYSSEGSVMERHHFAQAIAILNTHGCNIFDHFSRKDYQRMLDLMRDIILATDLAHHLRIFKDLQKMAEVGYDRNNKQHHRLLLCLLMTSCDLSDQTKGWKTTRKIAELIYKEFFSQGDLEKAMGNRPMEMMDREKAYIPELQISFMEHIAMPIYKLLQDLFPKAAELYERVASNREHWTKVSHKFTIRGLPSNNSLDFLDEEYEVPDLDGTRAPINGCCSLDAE

[6] = target: Phosphodiesterase 1 (Homo sapiens, UniProt P54750+Q01064+Q14123); experiment: Inhibitory activity against PDE1 by scintillation proximity assay; format: protein assay; summary of the method: as §1
[7] = Apical Caco-2 cell membrane permeability; format: ADME, cell-based; details: human
[8] = target: 3',5'-cyclic-AMP phosphodiesterase 4D (Homo sapiens, UniProt Q08499); experiment: Inhibitory activity against PDE4D by scintillation proximity assay
Chain of 3',5'-cyclic-AMP phosphodiesterase 4D (Q08499 whole entry): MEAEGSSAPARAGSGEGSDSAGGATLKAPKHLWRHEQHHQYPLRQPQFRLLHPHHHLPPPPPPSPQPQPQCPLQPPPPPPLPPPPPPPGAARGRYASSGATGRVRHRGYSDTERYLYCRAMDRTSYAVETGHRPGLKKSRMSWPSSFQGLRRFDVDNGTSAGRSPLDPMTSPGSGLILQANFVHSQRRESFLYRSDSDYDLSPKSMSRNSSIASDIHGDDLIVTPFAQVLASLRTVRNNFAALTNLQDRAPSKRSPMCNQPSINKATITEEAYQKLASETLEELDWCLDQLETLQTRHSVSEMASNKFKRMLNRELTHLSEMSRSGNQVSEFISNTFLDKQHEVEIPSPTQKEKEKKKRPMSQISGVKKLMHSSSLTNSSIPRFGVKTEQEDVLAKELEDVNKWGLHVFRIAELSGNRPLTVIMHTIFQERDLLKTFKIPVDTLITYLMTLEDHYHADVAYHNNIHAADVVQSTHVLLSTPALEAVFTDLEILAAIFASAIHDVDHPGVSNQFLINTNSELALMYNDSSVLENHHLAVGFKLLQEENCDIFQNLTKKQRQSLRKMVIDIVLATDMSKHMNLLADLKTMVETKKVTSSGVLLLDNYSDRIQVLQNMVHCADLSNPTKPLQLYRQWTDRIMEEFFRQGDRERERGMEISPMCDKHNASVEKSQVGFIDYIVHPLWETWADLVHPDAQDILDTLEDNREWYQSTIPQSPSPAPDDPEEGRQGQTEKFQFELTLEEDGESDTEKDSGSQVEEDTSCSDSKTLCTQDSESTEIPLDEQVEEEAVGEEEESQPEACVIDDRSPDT
Summary of the method: (§2)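 Scintillation proximity assay for phosphodiesterase inhibition. Enzyme is used at a concentration within the linear range, and its KM was measured. Final substrate concentration is 1 µM, below one-third of KM, so IC50 approximates Ki. Results are means of n experiments with standard deviation.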

[9] = target: 3',5'-cyclic-AMP phosphodiesterase 4B (Homo sapiens, UniProt Q07343); experiment: Inhibitory activity against PDE4B by scintillation proximity assay; summary of the method: as §1
Chain of 3',5'-cyclic-AMP phosphodiesterase 4B (Q07343 whole entry): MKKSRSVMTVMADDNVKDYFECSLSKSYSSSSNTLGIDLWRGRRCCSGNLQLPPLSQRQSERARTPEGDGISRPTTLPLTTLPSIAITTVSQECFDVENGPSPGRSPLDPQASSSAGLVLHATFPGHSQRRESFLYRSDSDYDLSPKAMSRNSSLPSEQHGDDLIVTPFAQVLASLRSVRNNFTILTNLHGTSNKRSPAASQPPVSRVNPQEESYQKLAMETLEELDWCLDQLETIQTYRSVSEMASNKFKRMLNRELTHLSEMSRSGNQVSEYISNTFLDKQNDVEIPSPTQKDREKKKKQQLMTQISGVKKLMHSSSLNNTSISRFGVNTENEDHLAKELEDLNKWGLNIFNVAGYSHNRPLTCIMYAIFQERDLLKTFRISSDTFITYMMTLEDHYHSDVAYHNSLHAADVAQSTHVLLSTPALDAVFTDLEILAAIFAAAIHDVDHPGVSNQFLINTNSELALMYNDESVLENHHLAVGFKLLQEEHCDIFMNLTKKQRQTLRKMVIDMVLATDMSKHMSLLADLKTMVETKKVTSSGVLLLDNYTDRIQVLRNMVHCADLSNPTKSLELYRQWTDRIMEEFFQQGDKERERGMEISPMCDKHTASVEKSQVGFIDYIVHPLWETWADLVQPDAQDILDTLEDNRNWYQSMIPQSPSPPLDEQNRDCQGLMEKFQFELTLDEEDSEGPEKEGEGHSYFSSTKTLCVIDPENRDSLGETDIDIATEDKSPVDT

[10] = target: Phosphodiesterase 3 (Homo sapiens, UniProt Q14432+Q13370); experiment: Inhibitory activity against PDE3 by scintillation proximity assay; format: protein assay; summary of the method: as §1
[11] = target: High affinity cAMP-specific and IBMX-insensitive 3',5'-cyclic phosphodiesterase 8B (Homo sapiens, UniProt O95263); experiment: Inhibitory activity against PDE8B by scintillation proximity assay; summary of the method: as §2
Chain of High affinity cAMP-specific and IBMX-insensitive 3',5'-cyclic phosphodiesterase 8B (O95263 whole entry): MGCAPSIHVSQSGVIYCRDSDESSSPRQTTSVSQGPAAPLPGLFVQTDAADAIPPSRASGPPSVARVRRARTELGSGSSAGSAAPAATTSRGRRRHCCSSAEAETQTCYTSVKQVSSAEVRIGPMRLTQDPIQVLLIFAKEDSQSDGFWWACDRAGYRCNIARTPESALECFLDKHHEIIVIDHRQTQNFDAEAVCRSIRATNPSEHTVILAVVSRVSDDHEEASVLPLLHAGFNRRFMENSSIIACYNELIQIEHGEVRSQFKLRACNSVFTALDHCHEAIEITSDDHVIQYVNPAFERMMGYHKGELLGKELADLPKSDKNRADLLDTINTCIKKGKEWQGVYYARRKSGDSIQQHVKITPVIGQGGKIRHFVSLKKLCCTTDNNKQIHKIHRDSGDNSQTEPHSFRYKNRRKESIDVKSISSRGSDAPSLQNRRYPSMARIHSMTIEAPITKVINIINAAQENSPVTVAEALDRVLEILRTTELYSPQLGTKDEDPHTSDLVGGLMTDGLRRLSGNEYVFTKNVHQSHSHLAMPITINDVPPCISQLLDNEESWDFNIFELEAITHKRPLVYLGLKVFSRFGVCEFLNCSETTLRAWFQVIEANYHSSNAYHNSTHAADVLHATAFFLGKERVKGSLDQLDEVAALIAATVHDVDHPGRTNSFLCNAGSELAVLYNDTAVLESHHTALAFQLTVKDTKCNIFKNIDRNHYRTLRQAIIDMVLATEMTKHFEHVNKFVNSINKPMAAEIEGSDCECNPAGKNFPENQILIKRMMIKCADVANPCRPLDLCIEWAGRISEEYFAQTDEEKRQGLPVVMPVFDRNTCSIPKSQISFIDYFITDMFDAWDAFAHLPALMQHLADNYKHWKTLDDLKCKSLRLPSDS

[12] = target: 3',5'-cyclic-AMP phosphodiesterase 4C (Homo sapiens, UniProt Q08493); experiment: Inhibitory activity against PDE4C by scintillation proximity assay; summary of the method: as §2
[13] = target: cGMP-specific 3',5'-cyclic phosphodiesterase (Homo sapiens, UniProt O76074); experiment: Inhibitory activity against PDE5 by scintillation proximity assay; summary of the method: as §2
[14] = Half life in rat liver microsome; format: ADME; details: liver microsomes
[15] = target: High affinity cAMP-specific and IBMX-insensitive 3',5'-cyclic phosphodiesterase 8A (Homo sapiens, UniProt O60658); experiment: Inhibitory activity against PDE8A by scintillation proximity assay; summary of the method: as §2
Chain of High affinity cAMP-specific and IBMX-insensitive 3',5'-cyclic phosphodiesterase 8A (O60658 whole entry): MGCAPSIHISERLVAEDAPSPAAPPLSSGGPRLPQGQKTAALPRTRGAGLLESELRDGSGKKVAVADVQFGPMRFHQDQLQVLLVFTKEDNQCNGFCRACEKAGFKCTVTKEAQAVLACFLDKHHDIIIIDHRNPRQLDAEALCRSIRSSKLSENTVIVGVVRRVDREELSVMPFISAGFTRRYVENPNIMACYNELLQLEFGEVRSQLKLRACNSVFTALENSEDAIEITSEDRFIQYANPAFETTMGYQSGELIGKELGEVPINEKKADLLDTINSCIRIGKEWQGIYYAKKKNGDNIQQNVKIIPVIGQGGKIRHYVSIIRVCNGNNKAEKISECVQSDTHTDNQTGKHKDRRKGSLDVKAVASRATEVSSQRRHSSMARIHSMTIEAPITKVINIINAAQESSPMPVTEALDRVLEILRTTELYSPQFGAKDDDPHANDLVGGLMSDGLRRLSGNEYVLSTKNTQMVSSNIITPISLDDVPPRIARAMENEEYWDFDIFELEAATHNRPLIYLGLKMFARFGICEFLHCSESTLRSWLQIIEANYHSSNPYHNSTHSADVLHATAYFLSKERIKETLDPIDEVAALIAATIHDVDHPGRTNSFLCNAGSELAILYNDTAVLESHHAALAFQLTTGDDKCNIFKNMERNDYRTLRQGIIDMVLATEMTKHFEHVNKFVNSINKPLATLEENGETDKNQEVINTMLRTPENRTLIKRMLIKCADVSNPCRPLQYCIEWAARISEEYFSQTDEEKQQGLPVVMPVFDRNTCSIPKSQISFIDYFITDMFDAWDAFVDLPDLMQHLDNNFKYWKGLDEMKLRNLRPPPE

[16] = target: High affinity cGMP-specific 3',5'-cyclic phosphodiesterase 9A (Homo sapiens, UniProt O76083); experiment: Inhibitory activity against PDE9 by scintillation proximity assay; summary of the method: as §2

Papp [1]: 18 ×10⁻⁶ cm/s | pIC50 [2]: < 4.80 | pIC50 [3]: < 4.80 | solubility kinetic [4]: > 65 µg/mL | pIC50 [5]: 6.20 | IC50 [6]: > 16 µM | Papp [7]: 34 ×10⁻⁶ cm/s | pIC50 [8]: < 4.80 | pIC50 [9]: < 4.80 | IC50 [10]: > 16 µM | pIC50 [11]: < 4.80 | pIC50 [12]: < 4.80 | pIC50 [13]: < 4.80 | half-life [14]: 31 min | pIC50 [15]: < 4.80 | pIC50 [16]: < 4.80
SMILES: CCCCCC[C@H]([C@H](C)O)n1cnc2c(N)ncnc21 [(+)-EHNA]

— ChEMBL document CHEMBL1147762, “A new chemical tool for exploring the physiological function of the PDE2 isozyme” (Bioorg Med Chem Lett, 2006)
